Source: PubChem BioAssay
This is a sample that favours compounds with a hit; in the whole collection about 2.5% have one here.
TRPML3 agonist: human TRPML3 channel agonists, primary screen, cell-based, HEK293 TRPML3-YFP, Fluo-8 calcium fluorescence, 3 µM; Mucolipin-3 (Homo sapiens), Q8TDD5; 100% = the carbachol control signal; activation, % at 3 µM; actives 0.29% (n = 220,000); AID 1448, 2008;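 active = activation above its plate's cutoff, the mean activation of the plate's test wells plus 3 SD, cut at about 12% in these data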;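 also: 0% = DMSO only wells and 100% = carbachol wells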
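Material: HEK293 cells stably carrying human TRPML3-YFP; compound dosing: single dose, 3 µM final nominal compound, 0.3% DMSO final; incubation: 1-h 37 °C dye load, 5-s basal, 120-s post-compound reads; technique: Fluo-8 intracellular calcium fluorescence, excitation 470-495 nm, emission 515-575 nm; read-out basis: percent activation from peak-to-basal fluorescence ratio, scaled between DMSO and carbachol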
OX1R antag-1: antagonists of human orexin 1 receptor (OX1R); inhibition, % at 6.6 µM; OX1R-expressing cells, FRET antagonist read-out; actives 1.8% (n = 330,000); Orexin/Hypocretin receptor type 1 (Homo sapiens), O43613; AID 485270, 2010; in the data active = inhibition mostly above about 38%, no sharp cut-off; inactive = mostly below about 40%;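 also: 0% = agonist challenge alone and 100% = reference antagonist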
Target sequence (O43613 whole entry, looked up): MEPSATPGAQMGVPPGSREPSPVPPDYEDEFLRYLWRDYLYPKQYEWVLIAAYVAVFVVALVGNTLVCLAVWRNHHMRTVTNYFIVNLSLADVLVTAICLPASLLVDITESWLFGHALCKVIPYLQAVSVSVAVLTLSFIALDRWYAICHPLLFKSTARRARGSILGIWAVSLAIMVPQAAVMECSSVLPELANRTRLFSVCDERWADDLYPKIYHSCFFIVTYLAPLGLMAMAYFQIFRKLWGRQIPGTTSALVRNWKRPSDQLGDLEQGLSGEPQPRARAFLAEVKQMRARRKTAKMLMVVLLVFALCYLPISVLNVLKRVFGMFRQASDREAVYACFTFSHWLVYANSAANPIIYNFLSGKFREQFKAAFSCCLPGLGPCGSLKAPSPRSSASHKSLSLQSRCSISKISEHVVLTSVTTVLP
OX1R antag-2: OX1R (HCRTR1) antagonists, primary screen, fluorescence, CHO/OX1R cells, Fluo-8 calcium, orexin A | Orexin/Hypocretin receptor type 1 (Homo sapiens), O43613 | Fluo-8 calcium fluorescence | inhibition, % at 5 µM | actives 0.43% (n = 330,000) | AID 434989, 2010;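 active = inhibition above its plate's threshold, mean inhibition of all tested compounds on the plate plus 3 SD, cut at about 37% in these data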;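 also: 0% = orexin A challenge wells and 100% = SB-334867-A antagonist wells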
CHO parental Ca: ATP-evoked calcium signal inhibitors, parental CHO, primary screen, counter-screen for OX1R antagonist project, cell-based, fluorescence, Fluo-8 calcium dye. actives 0.63% (n = 330,000). inhibition, % at 5.6 µM. AID 463079, 2010. parental CHO-K1, ATP-induced calcium, Fluo-8 fluorescence;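 active = inhibition above that plate's mean sample inhibition plus 3 SD, cut at about 26% in these data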;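 also: 0% = ATP-challenged DMSO wells and 100% = DMSO wells without ATP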
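Test system: untransfected parental CHO cell line. Compound: one dose, 5.6 µM nominal. Detection: intracellular calcium via Fluo-8 no-wash fluorescent dye. Measure: % inhibition. Benchmarks: ATP-challenged DMSO wells low, unchallenged DMSO wells high.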
zfTRPN1 agonist: zebrafish TRPN1 channel agonists, primary screen, cell-based, HEK293, calcium fluorescence | transient receptor potential cation channel N1 (TRPN1/NompC), Danio rerio | activation, % at 3 µM | actives 0.18% (n = 220,000) | HEK293 zebrafish TRPN1-YFP, Fluo-8 calcium fluorescence; 100% = response to 87 µM carbachol;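 active = activation above its plate's cutoff, the mean activation of test wells on that plate plus 3 SD, cut at about 19% in these data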;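 also: 0% = DMSO alone and 100% = 87 µM carbachol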
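Material: zebrafish TRPN1-YFP in HEK293 cells. Doses: one dose of 3 µM, 0.3% DMSO. Incubation: dye 1 h 37 °C plus 30 min RT. Measured by: intracellular calcium fluorescence with Fluo-8.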
An asterisk follows results filed as active; . = not tested or not shown.

SMILES	TRPML3 agonist	OX1R antag-1	OX1R antag-2	CHO parental Ca	zfTRPN1 agonist
CCCCc1ccc(NC(=O)c2ccc(N(C)S(C)(=O)=O)cc2)cc1	3	17	10	69*	13
O=C(NCc1ccc(F)cc1)C(=O)NCC1CCCN1S(=O)(=O)c1ccccc1 (centres undefined)	.	18	-37	-19	.
C/C(=N/NC(=O)CN(c1ccccc1)S(=O)(=O)c1ccccc1)c1ccccc1O	.	50*	-24	0	.
O=[N+]([O-])c1ccc(N/N=C/c2c[nH]c3ccccc23)cc1	9	11	45	47*	10
O=C(OCc1cc(=O)n2c(n1)sc1ccccc12)c1ccc(O)cc1O	-1	63*	-2	-17	1
CS(=O)(=O)NNC(=O)C1Cc2c(ccc3ccccc23)O1 (centres undefined)	.	13	-8	-1	.
COc1ccc(S(=O)(=O)N2CCCC2CNC(=O)c2cccc(OC)c2)cc1 (centres undefined)	.	43*	-2	-14	.
Cc1ccc(S(=O)(=O)CCC(=O)OCc2nnc(-c3ccccc3)o2)cc1	.	7	-23	-11	.
O=S(=O)(NCc1cc(-c2ccc(Cl)cc2)no1)c1ccc(Cl)cc1	0	20	51*	93*	1
COc1ccc(CNc2ccc([N+](=O)[O-])cc2C)cc1	-1	5	10	38*	-1
O=C(Nc1cccc(-c2cnc3ccccc3n2)c1)c1cccc(NC(=O)c2ccco2)c1	1	49*	6	-5	0
Cc1ccc(NC2=NC(=S)N(CC#N)C23CCCCC3)cc1	0	14	-27	-14	-2
COc1ccc(OC)c(NC(=O)C(=O)NNC(=O)C23CC4CC(CC(C4)C2)C3)c1	27*	27	-8	-9	43*
Cn1nc(C(F)(F)F)c2cc(C(=O)Nc3ccc(C(F)(F)F)cc3)sc21	1	9	-18	-17	5
Cc1nc(-c2ccc(S(=O)(=O)Oc3ccccc3Cl)s2)cs1	1	6	9	58*	1
COc1ccccc1/C=C/C(=O)Nc1cccc(C(C)=O)c1	1	60*	0	-20	0
Cc1ccc(S(=O)(=O)N2[C@@H](c3ccc(C(C)(C)C)cc3)C(C(=O)O)=CC[C@H]2c2ccc(Cl)cc2)cc1	.	5	12	41*	.
Cc1ccccc1S(=O)(=O)Oc1ccccc1C(=O)Oc1ccccc1	7	30	27	39*	0
CCOC(=O)C1CCN(S(=O)(=O)c2c(Cl)ccc3nonc23)CC1	.	89*	9	14	.
Cc1ccc(-c2csc(NC(=O)C3CCN(S(=O)(=O)c4cccs4)CC3)n2)cc1	4	15	6	22	3
CC(=O)c1cccc(S(=O)(=O)Nc2ccc3nc(C)sc3c2)c1	4	17	0	21	10
Cc1ccc(-n2c(N)c(C(=O)Nc3c(C)n(C)n(-c4ccccc4)c3=O)c3nc4ccccc4nc32)cc1C	-1	16	37	38*	-2
CCc1ccccc1NC(=O)CSc1nc2n[nH]c(C)c2c(=N)n1-c1cccc(OC)c1	-2	46*	16	-26	-3
CCCN(CC(=O)Nc1ccccc1OC)C(=O)CCC(=O)c1ccc(Cl)s1	.	17	-44	-24	.
Cc1nn(-c2ccccn2)c(C)c1Oc1ccccc1O	4	-3	10	-4	0
SMILES	TRPML3 agonist	OX1R antag-1	OX1R antag-2	CHO parental Ca	zfTRPN1 agonist
Cc1cc(C(=O)Nc2ccc(OCc3ccccc3)cc2)c(C)o1	0	24	-6	-2	-1
Cc1cccc(C)c1NC(=O)CN(C)C(=O)c1ccccc1Sc1ccccc1C#N	.	5	-16	-30	.
COc1cc(/C=C2\C(=O)ON=C2c2ccc(Cl)cc2)ccc1O	.	13	0	1	.
Cc1cc([N+](=O)[O-])ccc1NC(=O)CSc1nnc(C)n1C	.	23	13	8	.
CC(NS(=O)(=O)OCC(Cl)(Cl)Cl)c1ccc(C(C)(C)C)cc1 (centres undefined)	.	50	42	64*	.
Cc1ccc(S(=O)(=O)NCC2CCCO2)cc1 (centres undefined)	.	2	-2	-10	.
CC(=O)c1ccc(N2CCN(c3ncccn3)CC2)c([N+](=O)[O-])c1	.	30	3	10	.
COC(=O)Nc1ccc(S(=O)(=O)N2CCC(C(=O)NCc3ccc4c(c3)OCO4)CC2)cc1	.	9	-2	-2	.
COc1ccc(S(=O)(=O)NCC2CCCN(Cc3ccccc3C)C2)cc1 (centres undefined)	1	17	-28	-8	1
COCc1c(C(=O)NCC2COc3ccccc3O2)oc2ccccc12 (centres undefined)	.	68*	7	-26	.
CCc1ccc(S(=O)(=O)NCCc2csc(-c3ccccc3)n2)s1	0	41*	45	-1	0
COC(=O)[C@@]12CCCCN1[C@H](c1ccc(SC3CCCCC3)cc1)[C@@H]1C(=O)N(C)C(=O)[C@@H]12	.	0	-16	-21	.
CCc1ccc(NC(=O)CN(CC(=O)Nc2ccc(CC)cc2)CC(C)O)cc1 (centres undefined)	.	-8	-13	-20	.
Cc1ccc(-c2nnc(Nc3ccccc3)c3ccccc23)cc1S(=O)(=O)NCC1CCCO1 (centres undefined)	-1	12	66*	29*	0
COc1ccc(C(CCNCc2ccc(OC(C)C)cc2)C(C)C)cc1 (centres undefined)	1	9	-14	27*	0
COc1ccc(N2C(=O)CN(Cc3cc(OC)c(OC)c(OC)c3)C2=S)cc1	-1	47*	-17	-14	2
CCC(NC(=O)Nc1nnc(C(F)(F)F)s1)(C(F)(F)F)C(F)(F)F	23*	60*	65*	81*	26*
O=C(NCCCN1CCOCC1)C(=O)N/N=C/c1ccccc1	0	15	-5	-4	0
c1ccc(-c2cc(CSc3nc4ccccc4[nH]3)on2)cc1	1	89*	75*	44*	5
CCOc1ccc(Br)cc1S(=O)(=O)NC1=NCCCCC1	.	8	-26	-22	.
O=C1NC(=S)N/C1=C\c1cccc([N+](=O)[O-])c1	0	29	11	4	0
NN=C1c2cc([N+](=O)[O-])ccc2-c2ccc([N+](=O)[O-])cc21	1	.	.	.	1
COc1cc(/C=C2\S/C(=N/S(=O)(=O)c3ccc(C)cc3)NC2=O)c([N+](=O)[O-])cc1OC	0	39*	-13	-5	1
Nc1[nH]n(-c2ccccc2)c(=O)c1N=Nc1ccc2ncsc2c1	-1	53*	-3	-12	-2
COc1cccc2c3c(c(C)nc12)CCN3c1ccccc1	0	64*	-11	8	0
